# Measurements from different studies.
# Target: Serine/threonine-protein kinase PAK 4 (PAK4, Homo sapiens, UniProt O96013)
Compound,effect on,mode,method,tested at,measurement,result
CS(=O)(=O)CCNCc1ccc(-c2ccc3ncnc(Nc4ccc(OCc5cccc(F)c5)c(Cl)c4)c3c2)o1,cell-free assay,,,0.5 µM,remaining signal,89.9%
Cn1c(=O)n(-c2ccc(C(C)(C)C#N)cc2)c2c3cc(-c4cnc5ccccc5c4)ccc3ncc21,enzyme activity,inhibitor,,10 µM,remaining activity,87%
Cc1ccc(C(=O)Nc2ccc(CN3CCN(C)CC3)c(C(F)(F)F)c2)cc1C#Cc1cnc2cccnn12,enzyme activity,inhibitor,,23.5 nM,remaining activity,91%
O=C(Nc1cnn(-c2csc(C(=O)NC3COC3)c2)c1)Nc1ccccc1Cl,enzyme activity,inhibitor,,5 µM,remaining activity,98.9%
CN(c1ncccc1CNc1nc(Nc2ccc3c(c2)CC(=O)N3)ncc1C(F)(F)F)S(C)(=O)=O,enzyme activity,inhibitor,,1 µM,inhibition,88.5%
CCN(CC)CCNC(=O)c1c(C)[nH]c(/C=C2\C(=O)Nc3ccc(F)cc32)c1C,enzyme activity,inhibitor,,10 µM,inhibition,55%
O=C(CSc1nc2nccnc2c(=O)n1CCc1ccccc1)Nc1nccs1,enzyme activity,inhibitor,,10 µM,inhibition,2%
COc1cc(Nc2cnc(C#N)c(O[C@H](C)CN(C)C)n2)ncc1-c1cnn(C)c1,enzyme activity,inhibitor,radiometric,10 µM,remaining activity,70%
COc1cc(Cl)c(C(=O)N[C@@H](CN[C@H]2CC[C@@H](N)CC2)Cc2ccc(C#N)cc2)cc1-c1ccc(CN[C@H](C)c2ccc(C)cc2)o1,enzyme activity,inhibitor,,1 µM,remaining activity,102%
Cc1[nH]c(/C=C2\C(=O)Nc3ccc(F)cc32)c(C)c1C(=O)N[C@H]1CCN(C(=O)N(C)C)C1,enzyme activity,inhibitor,,1 µM,remaining activity,105%
CN(C(=O)c1ccccc1)c1cc(N(C)c2ccc3c(c2)CCc2ccc(C(=O)NCCN4CCOCC4)cc2C3=O)ccc1F,cell-free assay,,competition with immobilised ligand,1 µM,remaining binding,83%
CC(C)(C)c1nc(-c2cccc(NS(=O)(=O)c3c(F)cccc3F)c2F)c(-c2ccnc(N)n2)s1,enzyme activity,inhibitor,radiometric,1 µM,remaining activity,68%
Cc1ccc(C(=O)NCc2ccsc2)cc1C#Cc1cn(C(C)C)c2ncnc(N)c12,enzyme activity,inhibitor,,1 µM,activity vs control,102%
FC(F)(F)Oc1cccc(-c2cnc3ccc(-c4ccncc4)nn23)c1,enzyme activity,inhibitor,radiometric,1 µM,activity vs control,81%
CCCS(=O)(=O)Nc1ccc(F)c(C(=O)c2c[nH]c3ncc(-c4ccc(Cl)cc4)cc23)c1F,enzyme activity,inhibitor,,1 µM,inhibition,< 10%
COc1cc(-c2cc(-c3ccc(N4CCNCC4)cc3)cnc2C)cc(OC)c1OC,enzyme activity,inhibitor,,0.1 µM,inhibition,1%
Cc1cnc(NC2CCOCC2)nc1-n1cnc(C(=O)NC(CN)c2cc(F)cc(Cl)c2)c1 (stereo not shown),enzyme activity,inhibitor,radiometric,1 µM,remaining activity,96%
CC(C)(C)C(=O)c1sc(NC2CCCCC2)nc1N,enzyme activity,inhibitor,,10 µM,remaining activity,88%
COc1cc(-c2cn(C3CCc4c(F)cccc4N(CC(F)(F)F)C3=O)nn2)ccc1-n1cnc(C)c1 (stereo not shown),cell-free assay,,competition with immobilised ligand,1 µM,remaining binding,99%
CCCOc1ccc(OC)c(F)c1C(=O)c1ccc(C(=O)N[C@@H]2CNC[C@H]2NC(=O)c2ccc3[nH]ncc3c2)cc1,enzyme activity,inhibitor,,10 µM,remaining activity,90%
Cc1ccc(Nc2nccc(N(C)c3ccc4c(C)n(C)nc4c3)n2)cc1S(N)(=O)=O,enzyme activity,inhibitor,,0.3 µM,inhibition,-17%
CN(c1ccnc(CNc2nc(Nc3ccc4c(c3)CC(=O)N4)ncc2C(F)(F)F)n1)S(C)(=O)=O,cell-free assay,,competition with immobilised ligand,1 µM,remaining binding,52%
CNC(=O)c1cc(Oc2ccc(NC(=O)Nc3ccc(Cl)c(C(F)(F)F)c3)cc2)ccn1,enzyme activity,inhibitor,,10 µM,inhibition,-9%
Cc1sc(C(=O)NC2COC2)cc1-n1cc(NC(=O)Nc2c(F)cccc2Cl)cn1,enzyme activity,inhibitor,,10 µM,remaining activity,106%
c1ccc(N2CCN(Cc3nc4ccccc4[nH]3)CC2)nc1,cell-free assay,,competition with immobilised ligand,1 µM,remaining binding,93%
O=C1NC(=O)c2cc(Nc3ccc(F)cc3)c(Nc3ccc(F)cc3)cc21,cell-free assay,,,0.5 µM,remaining signal,95.1%
Cc1c[nH]c2nccc(Oc3c(F)cc(Nc4cc(Cl)nc(N)n4)cc3F)c12,cell-free assay,,competition with immobilised ligand,0.1 µM,remaining binding,100%
CC/C(=N\NC(=O)NCc1cccc(O)c1)c1ccc(O)c(C)c1O,enzyme activity,inhibitor,,0.1 µM,inhibition,10.6%
COc1cccc(CNC(=O)c2nc3scc(COCc4ccc(C(=O)O)cc4)c3c(=O)[nH]2)c1,cell-free assay,,competition with immobilised ligand,1 µM,remaining binding,100%
O=C1Nc2ccc(Cl)cc2C1=Cc1cc(Cl)c(O)c(Cl)c1,cell-free assay,,,0.5 µM,remaining signal,88.7%
CSc1cccnc1N1CCN(Cc2nc3ccccc3[nH]2)CC1,cell-free assay,,competition with immobilised ligand,1 µM,remaining binding,100%
COc1cc2c(N3CCN(C(=O)Nc4ccc(OC(C)C)cc4)CC3)ncnc2cc1OCCCN1CCCCC1,cell-free assay,,,0.5 µM,remaining signal,103%
Nc1cnc(N2CCc3cc(S(=O)(=O)Nc4c(F)cc(Cl)cc4F)cc(N4CCCC4=O)c32)nc1,cell-free assay,,competition with immobilised ligand,1 µM,remaining binding,89%
CCN(CC)CCNC(=O)c1c(C)[nH]c(/C=C2\C(=O)Nc3ccc(F)cc32)c1C,enzyme activity,inhibitor,,1 µM,remaining activity,82%
